What was measured:
Format in all cases: functional
Settings in all cases: read-out: Activity
ACHN = assay: Growth inhibition of human ACHN cells assessed as cell growth at 10 uM incubated for 48 hrs by sulforhodamine B assay relative to control
Procedure, shortened: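 NCI Developmental Therapeutics Program NCI60 human tumour cell line panel, one-dose primary screen with every compound at 10 µM. Growth is expressed as % of untreated control cells (100%).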

SF-539 = assay: Growth inhibition of human SF-539 cells assessed as cell growth at 10 uM incubated for 48 hrs by sulforhodamine B assay relative to control
Procedure, shortened: (§1)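 Run by the NCI Developmental Therapeutics Program as part of its 60-line human tumour panel. Each compound tested at a single 10 µM dose. Growth expressed as % relative to untreated control cells (100%).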

SK-MEL-5 = assay: Growth inhibition of human SK-MEL-5 cells assessed as cell growth at 10 uM incubated for 48 hrs by sulforhodamine B assay relative to control; procedure, shortened: as §1
MDA-MB-468 = assay: Growth inhibition of human MDA-MB-468 cells assessed as cell growth at 10 uM incubated for 48 hrs by sulforhodamine B assay relative to control
Procedure, shortened: (§2)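 Submitted to the NCI Developmental Therapeutics Program for the NCI60 human tumour cell line panel. First screen at a single 10 µM concentration. Read-out is growth relative to untreated control cells set at 100%.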

MCF7 = assay: Growth inhibition of human MCF7 cells assessed as cell growth at 10 uM incubated for 48 hrs by sulforhodamine B assay relative to control; procedure, shortened: as §2
CCRF-CEM = assay: Growth inhibition of human CCRF-CEM cells assessed as cell growth at 10 uM incubated for 48 hrs by sulforhodamine B assay relative to control
Procedure, shortened: (§3)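 NCI Developmental Therapeutics Program NCI60 panel. Compounds that were active in the 10 µM one-dose screen went on to dose–response testing. Growth at each concentration is expressed relative to untreated control (100%). GI50 (concentration giving 50% of maximal inhibition of proliferation) and TGI (concentration giving total growth inhibition) were derived from the curves.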

LOX IMVI = assay: Growth inhibition of human LOX IMVI cells assessed as cell growth at 10 uM incubated for 48 hrs by sulforhodamine B assay relative to control; procedure, shortened: as §2
NCI-H23 = assay: Growth inhibition of human NCI-H23 cells assessed as cell growth at 10 uM incubated for 48 hrs by sulforhodamine B assay relative to control; procedure, shortened: as §2
U-251 = assay: Growth inhibition of human U-251 cells assessed as cell growth at 10 uM incubated for 48 hrs by sulforhodamine B assay relative to control; procedure, shortened: as §1
OVCAR-4 = assay: Growth inhibition of human OVCAR-4 cells assessed as cell growth at 10 uM incubated for 48 hrs by sulforhodamine B assay relative to control; procedure, shortened: as §1
SF-295 = assay: Growth inhibition of human SF-295 cells assessed as cell growth at 10 uM incubated for 48 hrs by sulforhodamine B assay relative to control; procedure, shortened: as §1
HCC 2998 = assay: Growth inhibition of human HCC 2998 cells assessed as cell growth at 10 uM incubated for 48 hrs by sulforhodamine B assay relative to control; procedure, shortened: as §3
HOP-62 = assay: Growth inhibition of human HOP-62 cells assessed as cell growth at 10 uM incubated for 48 hrs by sulforhodamine B assay relative to control; procedure, shortened: as §2
UACC-62 = assay: Growth inhibition of human UACC-62 cells assessed as cell growth at 10 uM incubated for 48 hrs by sulforhodamine B assay relative to control; procedure, shortened: as §1
T47D = assay: Growth inhibition of human T47D cells assessed as cell growth at 10 uM incubated for 48 hrs by sulforhodamine B assay relative to control; procedure, shortened: as §1
NCI-H322M = assay: Growth inhibition of human NCI-H322M cells assessed as cell growth at 10 uM incubated for 48 hrs by sulforhodamine B assay relative to control; procedure, shortened: as §2
Malme-3M = assay: Growth inhibition of human Malme-3M cells assessed as cell growth at 10 uM incubated for 48 hrs by sulforhodamine B assay relative to control; procedure, shortened: as §2
SNB-19 = assay: Growth inhibition of human SNB-19 cells assessed as cell growth at 10 uM incubated for 48 hrs by sulforhodamine B assay relative to control; procedure, shortened: as §1
COLO 205 = assay: Growth inhibition of human COLO 205 cells assessed as cell growth at 10 uM incubated for 48 hrs by sulforhodamine B assay relative to control; procedure, shortened: as §3
OVCAR-3 = assay: Growth inhibition of human OVCAR-3 cells assessed as cell growth at 10 uM incubated for 48 hrs by sulforhodamine B assay relative to control; procedure, shortened: as §1
RPMI-8226 = assay: Growth inhibition of human RPMI-8226 cells assessed as cell growth at 10 uM incubated for 48 hrs by sulforhodamine B assay relative to control; procedure, shortened: as §1
KM12 = assay: Growth inhibition of human KM12 cells assessed as cell growth at 10 uM incubated for 48 hrs by sulforhodamine B assay relative to control; procedure, shortened: as §2
NCI-H460 = assay: Growth inhibition of human NCI-H460 cells assessed as cell growth at 10 uM incubated for 48 hrs by sulforhodamine B assay relative to control; procedure, shortened: as §2
UACC-257 = assay: Growth inhibition of human UACC-257 cells assessed as cell growth at 10 uM incubated for 48 hrs by sulforhodamine B assay relative to control; procedure, shortened: as §1
OVCAR-8 = assay: Growth inhibition of human OVCAR-8 cells assessed as cell growth at 10 uM incubated for 48 hrs by sulforhodamine B assay relative to control; procedure, shortened: as §1
OVCAR-5 = assay: Growth inhibition of human OVCAR-5 cells assessed as cell growth at 10 uM incubated for 48 hrs by sulforhodamine B assay relative to control; procedure, shortened: as §1
RXF 393 = assay: Growth inhibition of human RXF 393 cells assessed as cell growth at 10 uM incubated for 48 hrs by sulforhodamine B assay relative to control; procedure, shortened: as §1
DU-145 = assay: Growth inhibition of human DU-145 cells assessed as cell growth at 10 uM incubated for 48 hrs by sulforhodamine B assay relative to control; procedure, shortened: as §3
IGROV-1 = assay: Growth inhibition of human IGROV-1 cells assessed as cell growth at 10 uM incubated for 48 hrs by sulforhodamine B assay relative to control; procedure, shortened: as §2
HOP-92 = assay: Growth inhibition of human HOP-92 cells assessed as cell growth at 10 uM incubated for 48 hrs by sulforhodamine B assay relative to control; procedure, shortened: as §2
HCT-116 = assay: Growth inhibition of human HCT-116 cells assessed as cell growth at 10 uM incubated for 48 hrs by sulforhodamine B assay relative to control; procedure, shortened: as §2
A549 = assay: Growth inhibition of human A549/ATCC cells assessed as cell growth at 10 uM incubated for 48 hrs by sulforhodamine B assay relative to control; procedure, shortened: as §3
SN12C = assay: Growth inhibition of human SN12C cells assessed as cell growth at 10 uM incubated for 48 hrs by sulforhodamine B assay relative to control; procedure, shortened: as §1
SK-MEL-28 = assay: Growth inhibition of human SK-MEL-28 cells assessed as cell growth at 10 uM incubated for 48 hrs by sulforhodamine B assay relative to control; procedure, shortened: as §1
M14 = assay: Growth inhibition of human M14 cells assessed as cell growth at 10 uM incubated for 48 hrs by sulforhodamine B assay relative to control; procedure, shortened: as §2

| Structure (SMILES) | growth at 10 µM (SF-539) [%] | growth at 10 µM (SK-MEL-5) [%] | growth at 10 µM (MDA-MB-468) [%] | growth at 10 µM (MCF7) [%] | growth at 10 µM (CCRF-CEM) [%] | growth at 10 µM (LOX IMVI) [%] | growth at 10 µM (NCI-H23) [%] | growth at 10 µM (U-251) [%] | growth at 10 µM (OVCAR-4) [%] | growth at 10 µM (SF-295) [%] | growth at 10 µM (HCC 2998) [%] | growth at 10 µM (HOP-62) [%] | growth at 10 µM (UACC-62) [%] | growth at 10 µM (T47D) [%] | growth at 10 µM (NCI-H322M) [%] | growth at 10 µM (Malme-3M) [%] | growth at 10 µM (SNB-19) [%] | growth at 10 µM (OVCAR-3) [%] | growth at 10 µM (RPMI-8226) [%] | growth at 10 µM (KM12) [%] | other results |
| --- | --- | --- | --- | --- | --- | --- | --- | --- | --- | --- | --- | --- | --- | --- | --- | --- | --- | --- | --- | --- | --- |
| Nc1c(C(=O)Nc2ccccc2)sc2nc3c(cc12)CN(Cc1ccccc1)CC3 | 9 | 49 | 58 | 53 | 84 | 51 | 63 | 56 | 11 | 36 | 76 | 26 | 57 | 58 | 62 | 23 | 59 | 52 | 72 | 60 | growth at 10 µM (ACHN): 37%; growth at 10 µM (COLO 205): 66%; growth at 10 µM (NCI-H460): 44%; growth at 10 µM (UACC-257): 67%; growth at 10 µM (OVCAR-8): 59%; growth at 10 µM (OVCAR-5): 70%; growth at 10 µM (RXF 393): 12%; growth at 10 µM (DU-145): 57%; growth at 10 µM (IGROV-1): 74%; growth at 10 µM (HOP-92): 13%; growth at 10 µM (HCT-116): 51%; growth at 10 µM (A549): 55%; growth at 10 µM (SN12C): 66%; growth at 10 µM (SK-MEL-28): 63%; growth at 10 µM (M14): 64% |
| Cc1cc(C)c(NC(=O)c2sc3nc4c(cc3c2N)CN(Cc2ccccc2)CC4)c(C)c1 | -11 | 3 | 10 | 8 | 12 | 29 | 27 | 26 | 44 | 8 | 30 | 46 | 37 | 12 | 47 | 28 | 44 | 5 | 13 | 15 | growth at 10 µM (ACHN): 40%; growth at 10 µM (NCI-H460): 7%; growth at 10 µM (UACC-257): 44%; growth at 10 µM (OVCAR-8): 30%; growth at 10 µM (OVCAR-5): 54%; growth at 10 µM (RXF 393): 5%; growth at 10 µM (DU-145): -12%; growth at 10 µM (IGROV-1): 42%; growth at 10 µM (HOP-92): 12%; growth at 10 µM (HCT-116): 16%; growth at 10 µM (A549): 25%; growth at 10 µM (SN12C): 36%; growth at 10 µM (SK-MEL-28): 46%; growth at 10 µM (M14): 17% |
| CN1CCc2nc3sc(C(N)=O)c(N)c3c(-c3cccs3)c2C1 | -18 | -25 | -35 | 12 | 10 | 3 | 3 | 10 | 41 | 10 | 14 | 1 | -21 | 8 | 15 | 16 | 19 | -22 | 12 | 7 | growth at 10 µM (COLO 205): -54%; growth at 10 µM (NCI-H460): 6%; growth at 10 µM (UACC-257): 10%; growth at 10 µM (OVCAR-8): 7%; growth at 10 µM (RXF 393): -43%; growth at 10 µM (DU-145): 10%; growth at 10 µM (IGROV-1): 18%; growth at 10 µM (HOP-92): -4%; growth at 10 µM (HCT-116): 6%; growth at 10 µM (A549): 13%; growth at 10 µM (SN12C): 11%; growth at 10 µM (SK-MEL-28): -2%; growth at 10 µM (M14): 11% |
| COc1cccc(NC(=O)c2sc3nc4c(cc3c2N)CN(Cc2ccccc2)CC4)c1 | -18 | 35 | 30 | 21 | 76 | 27 | 43 | 21 | 13 | 21 | 49 | -17 | 31 | 39 | 71 | 12 | 35 | 46 | 83 | 57 | growth at 10 µM (ACHN): 14%; growth at 10 µM (COLO 205): 44%; growth at 10 µM (NCI-H460): 24%; growth at 10 µM (UACC-257): 44%; growth at 10 µM (OVCAR-8): 28%; growth at 10 µM (OVCAR-5): 71%; growth at 10 µM (RXF 393): 6%; growth at 10 µM (DU-145): 32%; growth at 10 µM (IGROV-1): 67%; growth at 10 µM (HOP-92): 23%; growth at 10 µM (HCT-116): 23%; growth at 10 µM (A549): 22%; growth at 10 µM (SN12C): 52%; growth at 10 µM (SK-MEL-28): 27%; growth at 10 µM (M14): 56% |
| CCc1cccc(C)c1NC(=O)c1sc2nc3c(cc2c1N)C(=O)CCC3 | -27 | -10 | 9 | 13 | 1 | 36 | 32 | 2.81 | 28 | 2 | 10.2 | 23.3 | 29 | 24.4 | 32 | 48 | 42 | -26 | -20 | 14 | growth at 10 µM (ACHN): 22%; growth at 10 µM (COLO 205): -58%; growth at 10 µM (NCI-H460): 4%; growth at 10 µM (UACC-257): 49%; growth at 10 µM (OVCAR-8): 20%; growth at 10 µM (OVCAR-5): 28%; growth at 10 µM (RXF 393): 4%; growth at 10 µM (DU-145): 14.2%; growth at 10 µM (IGROV-1): 30%; growth at 10 µM (HOP-92): 30%; growth at 10 µM (HCT-116): 17%; growth at 10 µM (A549): 22.9%; growth at 10 µM (SN12C): 30%; growth at 10 µM (SK-MEL-28): 39%; growth at 10 µM (M14): 7% |
